According to ChEMBL document CHEMBL4118202, “Chiral analogues of (+)-cyclazosin as potent α1B-adrenoceptor selective antagonist” (Bioorg Med Chem, 2018):

What was measured:
[1] = biological target: T1, Alpha-1B adrenergic receptor (Rattus norvegicus, UniProt P15823); test: Antagonist activity at alpha1B adrenergic receptor in Wistar rat spleen assessed as inhibition of phenylephrine-induced contraction incubated for 30 mins in presence of beta-adrenoceptor blocker propranolol hydrochloride; format: functional; conditions: read-out: pA2 (converted)
T1 sequence (P15823 whole entry): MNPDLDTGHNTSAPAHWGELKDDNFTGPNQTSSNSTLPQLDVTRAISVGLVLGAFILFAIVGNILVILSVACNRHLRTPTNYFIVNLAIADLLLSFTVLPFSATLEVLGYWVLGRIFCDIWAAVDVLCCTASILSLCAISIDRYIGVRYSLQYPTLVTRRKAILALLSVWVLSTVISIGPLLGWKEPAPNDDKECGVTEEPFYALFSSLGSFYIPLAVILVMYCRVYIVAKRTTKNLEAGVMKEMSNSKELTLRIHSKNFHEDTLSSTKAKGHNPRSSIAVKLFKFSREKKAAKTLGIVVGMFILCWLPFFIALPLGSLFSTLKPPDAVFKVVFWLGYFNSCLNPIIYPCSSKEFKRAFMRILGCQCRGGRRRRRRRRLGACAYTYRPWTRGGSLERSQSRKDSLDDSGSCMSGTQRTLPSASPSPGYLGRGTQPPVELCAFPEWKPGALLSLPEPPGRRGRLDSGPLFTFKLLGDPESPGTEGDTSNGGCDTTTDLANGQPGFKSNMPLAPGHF
Summary of the method: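 Spleen bisected longitudinally into strips in Krebs with propranolol 4 μM, held at 1 g and equilibrated 2 h. Two isometric cumulative phenylephrine curves, each followed by 30 min washing. Third curve after 30 min vehicle or antagonist. Potency as pA2 (Schild) or pKB at one concentration (van Rossum). Responses as % of control maximum; n ≥ 4.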

[2] = biological target: T2, Alpha-1A adrenergic receptor (Rattus norvegicus) (UniProt P43140); test: Antagonist activity at alpha1A adrenergic receptor in Wistar rat prostatic rat vas deferens assessed as inhibition of noradrenaline-induced contraction preincubated for 30 mins followed by noradrenaline addition measured after 45 mins in presence of cocaine hydrochloride; format: functional
T2 sequence (whole entry): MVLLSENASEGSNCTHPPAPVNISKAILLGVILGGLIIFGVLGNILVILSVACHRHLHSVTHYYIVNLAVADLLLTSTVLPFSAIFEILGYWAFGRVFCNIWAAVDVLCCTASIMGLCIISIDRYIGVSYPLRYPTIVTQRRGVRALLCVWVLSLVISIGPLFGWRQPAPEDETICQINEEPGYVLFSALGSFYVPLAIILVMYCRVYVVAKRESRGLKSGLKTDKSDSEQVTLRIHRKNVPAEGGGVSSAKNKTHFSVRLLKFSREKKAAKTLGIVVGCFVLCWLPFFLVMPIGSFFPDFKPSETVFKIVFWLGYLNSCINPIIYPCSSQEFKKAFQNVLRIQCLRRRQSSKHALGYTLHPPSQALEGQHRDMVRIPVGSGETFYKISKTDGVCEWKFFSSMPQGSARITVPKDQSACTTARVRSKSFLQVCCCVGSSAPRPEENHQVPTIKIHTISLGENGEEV
Summary of the method: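 Prostatic rat vas deferens, 2 cm portions, held at 0.35 g in Tyrode (pH 7.4, 37 °C, 95% O2/5% CO2). Cocaine 10 μM added 20 min before the agonist. Tissue equilibrated 45 min and primed twice with 10 μM noradrenaline. Isotonic cumulative noradrenaline curves were run before and after 30 min antagonist. pA2 came from Schild plots (≥3 concentrations); otherwise pKB (van Rossum). n ≥ 4.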

Homo sapiens = organism: Homo sapiens; test: Selectivity ratio of compound effect for alpha1B adrenergic receptor (unknown origin) to compound effect for alpha1A adrenergic receptor (unknown origin)
[3] = biological target: T3, Alpha-1D adrenergic receptor (Rattus norvegicus) (UniProt P23944); test: Antagonist activity at alpha1D adrenergic receptor in Wistar rat thoracic aorta assessed as inhibition of noradrenaline-induced contraction measured after 30 mins in presence of cocaine hydrochloride and beta-adrenoceptor blocker propranolol hydrochloride; format: functional
T3 sequence (whole entry): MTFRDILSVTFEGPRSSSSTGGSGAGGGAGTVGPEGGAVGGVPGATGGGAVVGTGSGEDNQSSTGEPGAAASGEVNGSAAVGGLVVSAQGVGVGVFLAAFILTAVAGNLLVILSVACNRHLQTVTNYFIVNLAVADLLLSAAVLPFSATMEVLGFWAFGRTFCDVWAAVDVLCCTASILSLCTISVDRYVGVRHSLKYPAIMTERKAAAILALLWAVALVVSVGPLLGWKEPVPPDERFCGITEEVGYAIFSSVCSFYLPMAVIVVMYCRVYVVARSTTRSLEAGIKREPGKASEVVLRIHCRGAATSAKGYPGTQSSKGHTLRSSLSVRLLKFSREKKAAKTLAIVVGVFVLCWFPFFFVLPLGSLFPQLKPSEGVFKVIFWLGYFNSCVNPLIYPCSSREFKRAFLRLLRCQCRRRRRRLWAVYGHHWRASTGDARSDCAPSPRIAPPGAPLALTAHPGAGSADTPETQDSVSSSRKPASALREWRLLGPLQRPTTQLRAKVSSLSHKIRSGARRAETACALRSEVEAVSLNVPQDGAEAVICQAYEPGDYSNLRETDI
Summary of the method: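 Helical thoracic aorta strips, endothelium removed (checked by loss of acetylcholine relaxation), in Krebs at 1 g, equilibrated ≥2 h. Isometric cumulative noradrenaline curves at 1 h intervals; the second served as control, the third followed 30 min antagonist.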

[4] = biological target: T4, Alpha-1D adrenergic receptor (Homo sapiens, UniProt P25100); test: Binding affinity to alpha1D adrenergic receptor (unknown origin)
T4 sequence (P25100 whole entry): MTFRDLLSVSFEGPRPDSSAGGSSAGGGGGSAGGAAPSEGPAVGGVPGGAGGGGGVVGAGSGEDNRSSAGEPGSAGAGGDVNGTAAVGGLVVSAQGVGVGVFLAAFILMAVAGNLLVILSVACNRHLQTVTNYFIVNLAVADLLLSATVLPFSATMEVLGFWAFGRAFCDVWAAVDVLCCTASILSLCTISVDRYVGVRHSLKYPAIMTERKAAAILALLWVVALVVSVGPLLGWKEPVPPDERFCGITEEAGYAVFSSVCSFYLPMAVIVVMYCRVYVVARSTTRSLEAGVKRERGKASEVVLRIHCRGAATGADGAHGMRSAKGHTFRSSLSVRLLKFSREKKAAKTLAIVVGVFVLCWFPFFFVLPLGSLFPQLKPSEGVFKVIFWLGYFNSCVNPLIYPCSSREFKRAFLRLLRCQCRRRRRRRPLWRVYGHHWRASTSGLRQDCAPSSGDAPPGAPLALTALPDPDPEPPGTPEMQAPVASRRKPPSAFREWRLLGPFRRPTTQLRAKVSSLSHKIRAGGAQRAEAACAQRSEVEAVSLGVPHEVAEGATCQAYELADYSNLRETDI

COc1cc2nc(N3CCN(C(C)=O)[C@@H]4CCCC[C@@H]43)nc(N)c2cc1OC
Kb [1]: 0.617 nM

CCCCCC(=O)N1CCN(c2nc(N)c3cc(OC)c(OC)cc3n2)[C@@H]2CCCC[C@@H]21
pKb [2]: 7.06

COc1cc2nc(N3CCN(C(=O)Cc4ccc5ccccc5c4)[C@H]4CCCC[C@H]43)nc(N)c2cc1OC
pKb [2]: 6.56

CCCN(CCC)c1nc(N2CCN(C(=O)c3ccco3)[C@@H]3CCCC[C@@H]32)nc2cc(OC)c(OC)cc12
pKb [2]: 7.02

COc1cc2nc(N3CCN(C(=O)C(C)(C)C)[C@H]4CCCC[C@H]43)nc(N)c2cc1OC
pKb [2]: 7.17

COc1cc2nc(N3CCN(C(=O)OCc4ccccc4)[C@@H]4CCCC[C@@H]43)nc(N)c2cc1OC
Kb [1]: 1.82 nM

COc1cc2nc(N3CCN(C(=O)COc4c(OC)cccc4C(C)C)[C@H]4CCCC[C@H]43)nc(N)c2cc1OC
Kb [1]: 191 nM

COc1cc2nc(N3CCN(C(C)=O)[C@H]4CCCC[C@H]43)nc(N)c2cc1OC
Kb [1]: 3.02 nM

COc1cc2nc(N3CCN(C(=O)C4COc5ccccc5O4)[C@H]4CCCC[C@H]43)nc(N)c2cc1OC (single isomer, unassigned; (-)) [CYCLODOXAZOSIN]
Selectivity ratio (Homo sapiens): 2 | pKb [3]: 7.1 | Ki [4]: 3.89 nM

CCCN(CCC)c1nc(N2CCN(C(=O)c3ccco3)[C@H]3CCCC[C@H]32)nc2cc(OC)c(OC)cc12
pKb [2]: 5.89 | pKb [3]: 6.22
